Data on 58 compounds can be found in PubChem BioAssay AID1556 (The Scripps Research Institute Molecular Screening Center, 2009).

The structures appear in SMILES notation. In all, about 290,000 compounds went through this assay and about 1,300 (0.45%) were called active.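 How the source made its calls: active means inhibition above the mean plus 3 SD of all compounds in the same screening run (cut at about 4.5% in these data); inactive means the rest.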 The sample as a whole holds a higher share of actives than the screen did.

For orientation: inhibition means the drop in the measured response relative to a control, in per cent.

This test relates to metallo-beta-lactamase IMP-1 (Pseudomonas aeruginosa). The test is described as follows: inhibition of IMP-1 nitrocefin hydrolysis – biochemical, epi-absorbance readout, Pseudomonas aeruginosa enzyme, primary screen (AID 1556).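 Further: 0% = IMP-1 with DMSO and 100% = DMSO wells lacking enzyme.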 The note with it: purified IMP-1, nitrocefin hydrolysis, epi-absorbance fluorescence; at 5.6 µM; hits give high values. The gist of the method: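 system = purified recombinant IMP-1 beta-lactamase | amount = 0.2 nM IMP-1, as dispensed | medium = HEPES buffer pH 7.1 with ZnSO4 and Brij 35 | times = 25 °C, 15 min preincubation, 25 min reaction | detection = plate fluorescence quenching by hydrolysis product, ex 480/em 530 nm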
For `Cn1cccc1/C=C1\SC(=O)N(CC(=O)Nc2ccc(F)cc2)C1=O`, the inhibition was -1.78% (inactive).
Consider `Cc1cc(/C=C2\SC(=O)N(C)C2=O)c(C)n1-c1cccc(C(=O)O)c1`, for which the inhibition is -1.7% (inactive).
`Cc1cc(C)c2c3c(sc2n1)C(c1ccccc1)C(C#N)=C(N)O3` (stereo not drawn): the inhibition is -3.3% (inactive).
The same measure for `COc1ccc(Cl)cc1NC(=O)CCS(=O)(=O)c1ccc(Br)cc1`: 9.04% (active); for `O=c1[nH]c2c(c(=O)n1Cc1ccccc1)CCC2`: -1.53% (inactive); for `Cc1ccccc1NC(=O)Cn1cc(C(=O)C2CC2)c2ccccc21`: -0.7% (inactive).
The same measure for `COc1ccc(N2CCN(S(=O)(=O)c3ccc4c(c3)N(C(C)=O)CCO4)CC2)cc1`: -2.08% (inactive); for `COC(=O)c1cc(C(=O)NC(C)C2CC3CCC2C3)cc([N+](=O)[O-])c1` (stereo not drawn): -3.23% (inactive); for `C/C(=N\Nc1ccc(S(N)(=O)=O)cc1[N+](=O)[O-])c1cccs1`: 21.1% (active).
As for `COc1ccc(CNC(=O)C(=O)NCC2OCCN2C(=O)c2ccc(OC)cc2)cc1` (stereo not drawn), the inhibition was -0.68% (inactive).
Regarding `CCCCC(=O)Nc1nc(C)c(-c2csc(Nc3ccc(Cl)cc3)n2)s1`, the inhibition is 0.37% (inactive).
Consider `COc1ccc(C(O)(C2CCCCC2)C(CN2CCCC2)c2ccccc2)cc1` (stereo not drawn), for which the inhibition was -0.93% (inactive).
`CSc1ccc(S(=O)(=O)N2CCC(C(=O)NCc3ccncc3)CC2)cc1`: the inhibition was -1.8% (inactive).
Take `C[C@@H]1CC[C@@]2(OC1)O[C@H]1C[C@H]3[C@@H]4CC=C5C[C@@H](O)[C@H](O)C[C@]5(C)C4CC[C@]3(C)[C@H]1[C@@H]2C` (stereo partly drawn): the inhibition was -4.13% (inactive).
With `Cc1cc(Cl)ccc1OCCCC(=O)Nc1cccc(-n2cnnn2)c1`, the inhibition was -1.81% (inactive).
Consider `CS(=O)(=O)N1CCN(C(=O)CSc2ccccc2)CC1`, for which the inhibition was -2.52% (inactive).
Turning to `COc1cc(-c2cc(C(=O)OCC(=O)Nc3ccc4c(c3)OCO4)c3ccccc3n2)cc(OC)c1OC`, the inhibition was -2.57% (inactive).
Take `COc1ccccc1C(=O)NN1C(=O)C2C3C=CC(O3)C2C1=O` (stereo not drawn): the inhibition is -3.22% (inactive).
The same measure for `Cc1ccc(CNC(=O)C2CCN(S(=O)(=O)c3ccc4nc5c(c(C(=O)O)c4c3)CC(C)CC5)CC2)cc1` (stereo not drawn): 5.35% (active).
As to `C=CCN1CCN(C(=O)CCCc2ccccc2)CC1`, the inhibition is -0.18% (inactive).
Under `Cc1cccn2c(=O)c(/C=C3\SC(=S)N(CC(C)C)C3=O)c(NCCCOC(C)C)nc12` stands -1.23% (inactive); under `CCCSc1nc2sc3c(c2c(=O)n1-c1ccc(OC)cc1)CCN(C)C3`, -1.47% (inactive); under `Clc1ccc(C2=CSC3=Nc4cccc5cccc(c45)N23)cc1`, 5.6% (active).
`Cc1cc(NC(=O)CSc2nnc(Nc3ccccc3F)s2)no1`: the inhibition was -0.94% (inactive).
As for `CCSc1nnc(SCC(=O)NNC(=O)c2ccccc2F)s1`, the inhibition is -3.43% (inactive).
With `O=C1/C(=C/c2ccc3c(c2)OCO3)CCC/C1=C\c1ccc2c(c1)OCO2`, the inhibition was 0.49% (inactive).
In the case of `O=C(CCS(=O)(=O)c1ccc(Br)cc1)NCCc1ccc(Cl)cc1`, the inhibition is 0.69% (inactive).
With `COc1ccc(/C=N/Nc2ccccc2C(=O)O)cc1`, the inhibition is -1.08% (inactive).
The same measure for `Cc1cc(C)nc(N2C(=O)CC(Cc3ccccc3)C2=O)n1` (stereo not drawn): -2.26% (inactive); for `CC(=O)N1c2ccc(S(=O)(=O)N3CCC(C(=O)NCc4ccc(F)cc4)CC3)cc2CC1C` (stereo not drawn): -3.57% (inactive); for `Cc1ccc(Nc2nnc(SCC(=O)c3cc4ccccc4o3)s2)cc1C`: -0.86% (inactive).
Under `Cc1ccc(CN2CCC(n3nccc3NC(=O)CCCc3ccccc3)CC2)o1` stands -1.11% (inactive); under `COc1ccc(-n2c(=O)[nH]c3cc(C(=O)NCCc4ccc(OC)c(OC)c4)ccc3c2=O)c(OC)c1`, -0.95% (inactive); under `O=S(=O)(Cc1cc(Cl)nc(-c2cccnc2)n1)c1ccccc1`, 0.12% (inactive).
As to `COC(=O)c1nc(NC(=O)c2ccc(F)cc2)n[nH]1`, the inhibition is -1.83% (inactive).
Consider `CCC(=C/c1sc2ccc3ccccc3c2[n+]1C)/C=C1\Sc2ccc3ccccc3c2N1C`, for which the inhibition is 17.3% (active).
`O=[N+]([O-])c1ccc(N2CCN(c3ccc(F)cc3)CC2)cn1`: the inhibition is -0.39% (inactive).
With `O=C(Nc1ccc(C(=O)N2CCCCC2)cc1)c1cccc([N+](=O)[O-])c1`, the inhibition was -1.61% (inactive).
Consider `COc1cc(Br)cc(/C=N/c2ncn[nH]2)c1O`, for which the inhibition is 7.88% (active).
Under `Cc1c(CCC(=O)O)c(=O)oc2cc(OCc3ccc(Br)cc3)ccc12` stands -4.45% (inactive); under `COc1cccc(OCC(=O)NNC(=O)c2cnccn2)c1`, -3% (inactive).
For the compound `Cc1cc2occ(CC(=O)NNC(=O)c3ccccc3F)c2cc1C`, the inhibition was 7.82% (active).
On to `Cn1ccc(=Nc2ccc(NC(=O)c3ccc(N=c4ccn(C)c5ccc([N+](=O)[O-])cc45)cc3)cc2)cc1`, for which the inhibition is 14.8% (active).
With `CCOc1ccc(-n2c(SCC(=O)OC)nc3sc4c(c3c2=O)CCN(C)C4)cc1`, the inhibition was 1.15% (inactive).
Turning to `CC(=O)c1cc2c(cc1NC(=O)Cn1nc(-c3ccc(F)cc3)ccc1=O)OCO2`, the inhibition is -1% (inactive).
As for `COc1ccc(NC(=O)Cn2ncn3c(cc4ccccc43)c2=O)c(OC)c1OC`, the inhibition is -2.6% (inactive).
Regarding `CCOc1ccc(-n2c(SCC(=O)Nc3ccc(OC)cc3)nc3sc4c(c3c2=O)CCN(C)C4)cc1`, the inhibition was 7.22% (active).
For the compound `Cc1c(CCC(=O)O)c(=O)oc2c(C)c(OCc3ccccc3Cl)ccc12`, the inhibition is 11.5% (active).
Consider `Cc1cc(OCC(=O)NCC(O)c2ccccc2)c2c(C)c(C)c(=O)oc2c1` (stereo not drawn), for which the inhibition was -1.48% (inactive).
Turning to `CCCc1cc(=O)oc2c(C)c(OCC(=O)Nc3ccccn3)ccc12`, the inhibition is 12.4% (active).
`COc1ccc2cc(-c3[nH]ncc3CNCCn3nc(C)cc3C)ccc2c1`: the inhibition is -2.54% (inactive).
With `Cc1ccc(CSCC2Nc3ccc(C(=O)N4CCN(c5ccc(F)cc5)CC4)cc3NC2=O)cc1` (stereo not drawn), the inhibition was -4.03% (inactive).
`CCn1cc(CN2CCC(n3nccc3NC(=O)CCCc3ccccc3)CC2)c(C)n1`: the inhibition is -2.27% (inactive).
With `Cc1cc(C)c2cc(CN(Cc3cccs3)Cc3nnnn3CC3CCCO3)c(=O)[nH]c2c1` (stereo not drawn), the inhibition is -1.83% (inactive).
With `Cc1ccc2c(CC(=O)NCc3cccs3)coc2c1`, the inhibition is -1.74% (inactive).
Under `Cc1ccc(C(=O)NCC(=O)NCc2cc(=O)n(C)c(=O)n2C)cc1` stands -0.88% (inactive).
Take `CCNS(=O)(=O)c1ccc(NC(=O)Nc2cccc(OC)c2)cc1`: the inhibition is -2.27% (inactive).
On to `Nc1ccc2nc3c(=O)[nH]c(=S)[nH]c3nc2c1`, for which the inhibition was 26.7% (active).
